From ChEMBL document CHEMBL4033794, “Discovery of Trifluoromethyl Glycol Carbamates as Potent and Selective Covalent Monoacylglycerol Lipase (MAGL) Inhibitors for Treatment of Neuroinflammation” (J Med Chem, 2018)
Active and inactive are the calls of the source. The calls are words filed in the database; no cut-off is given here.

Tests used:
Mus musculus [1] = assay: Anti-inflammatory activity in C57BL6J mouse assessed as reduction in LPS-induced PGE2 levels in brain at 1 mg/kg, sc administered 30 mins after LPS challenge measured at 4 hrs post LPS challenge by LC-MS/MS analysis; assay type: functional, organism-based
Outline: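 Mice given LPS 20 mg/kg IP or saline, then 1 mg/kg SC compound or vehicle 30 min later; brains collected 4 h post-LPS, homogenized in pH 2.0 PMSF/NH4OAc buffer, spiked with d4-PGE2 internal standard, acetonitrile-extracted, and PGE2 quantified by LC-MS/MS.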

[2] = Cmax in C57BL6J mouse brain at 1 mg/kg, sc up to 24 hrs post dose; assay type: ADME, organism-based; set-up: dose 1 mg/kg, route subcutaneous
Mus musculus [3] = assay: Anti-inflammatory activity in C57BL6J mouse assessed as reduction in LPS-induced IL-1beta levels in brain at 1 mg/kg, sc administered 30 mins after LPS challenge measured at 4 hrs post LPS challenge; assay type: functional, organism-based
CYP1A2 = target: T1, CYP1A2 (Homo sapiens, UniProt P05177); assay: Inhibition of CYP1A2 (unknown origin) at 3 uM; assay type: ADME
T1 sequence (P05177 whole entry): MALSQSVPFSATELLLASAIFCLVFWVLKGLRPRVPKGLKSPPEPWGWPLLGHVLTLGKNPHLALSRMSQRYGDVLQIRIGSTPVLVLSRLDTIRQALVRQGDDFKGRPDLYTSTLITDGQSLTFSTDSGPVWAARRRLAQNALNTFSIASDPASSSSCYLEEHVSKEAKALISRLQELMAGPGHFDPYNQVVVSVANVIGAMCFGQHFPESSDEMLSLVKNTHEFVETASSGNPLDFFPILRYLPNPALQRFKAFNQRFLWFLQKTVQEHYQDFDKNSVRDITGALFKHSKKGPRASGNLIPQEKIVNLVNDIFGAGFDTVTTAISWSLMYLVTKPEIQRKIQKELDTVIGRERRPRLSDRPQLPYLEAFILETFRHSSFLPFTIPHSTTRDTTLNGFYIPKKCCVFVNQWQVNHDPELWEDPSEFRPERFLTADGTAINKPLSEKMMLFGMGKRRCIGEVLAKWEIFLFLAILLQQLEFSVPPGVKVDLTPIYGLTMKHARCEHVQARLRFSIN
Outline: (§1)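 Competitive inhibition screen of CYP3A4, 2D6, 2C9, 2C8 and 1A2 using isoform-relevant probe substrates, compound at 3 μM.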

[4] = Apprent permeability in RRCK cells; assay type: ADME, cell-based, Canis lupus familiaris, MDCKII-LE; conditions: dog, MDCK
[5] = Plasma clearance in Wistar Hannover rat at 1 mg/kg, iv administered as bolus dose via jugular vein cannula measured up to 24 hrs post dose by HPLC-MS/MS analysis; assay type: ADME, organism-based
Outline: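 Rats (n = 2) given 1 mg/kg IV bolus via jugular vein cannula, solution in 3% DMA/10% Solutol HS15/10% Miglyol/77% of 20% SBECD in water, 1 mL/kg. Carotid cannula blood pre-dose and 0.083–24 h; plasma by HPLC-MS/MS; non-compartmental analysis.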

[6] = target: T2, CES1 (liver carboxylesterase 1) (Homo sapiens, UniProt P23141); assay: Inhibition of human CES1 at 10 uM
T2 sequence (P23141 whole entry): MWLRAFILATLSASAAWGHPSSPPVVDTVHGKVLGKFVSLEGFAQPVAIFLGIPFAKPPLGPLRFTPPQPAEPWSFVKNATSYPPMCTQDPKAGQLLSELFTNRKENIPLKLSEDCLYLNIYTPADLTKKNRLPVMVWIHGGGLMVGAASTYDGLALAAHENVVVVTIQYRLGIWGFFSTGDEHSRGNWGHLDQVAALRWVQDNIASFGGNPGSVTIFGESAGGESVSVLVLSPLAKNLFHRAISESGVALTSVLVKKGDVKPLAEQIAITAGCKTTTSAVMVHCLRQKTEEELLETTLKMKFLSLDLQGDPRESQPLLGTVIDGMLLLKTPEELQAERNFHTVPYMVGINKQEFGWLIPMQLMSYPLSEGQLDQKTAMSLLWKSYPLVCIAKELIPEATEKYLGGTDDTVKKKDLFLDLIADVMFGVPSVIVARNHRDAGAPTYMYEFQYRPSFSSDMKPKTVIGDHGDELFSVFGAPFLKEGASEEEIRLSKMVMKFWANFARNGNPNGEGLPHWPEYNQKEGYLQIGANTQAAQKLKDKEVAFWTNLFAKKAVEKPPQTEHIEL
Outline: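 Panel of 42 human serine hydrolases, each exposed to inhibitor at 10 µM; activity expressed as percent inhibition.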

[7] = Ratio of unbound AUClast in C57BL6J mouse brain to plasma at 1 mg/kg, sc measured up to 24 hrs post dose by HPLC-MS/MS analysis; conditions: brain and plasma
Mus musculus [8] = organism: Mus musculus; conditions: C57BL6J, 1 mg/kg
CYP2C8 = target: T3, CYP2C8 (Homo sapiens, UniProt P10632); assay: Inhibition of CYP2C8 (unknown origin) at 3 uM; assay type: ADME; outline: as §1
T3 sequence (P10632 whole entry): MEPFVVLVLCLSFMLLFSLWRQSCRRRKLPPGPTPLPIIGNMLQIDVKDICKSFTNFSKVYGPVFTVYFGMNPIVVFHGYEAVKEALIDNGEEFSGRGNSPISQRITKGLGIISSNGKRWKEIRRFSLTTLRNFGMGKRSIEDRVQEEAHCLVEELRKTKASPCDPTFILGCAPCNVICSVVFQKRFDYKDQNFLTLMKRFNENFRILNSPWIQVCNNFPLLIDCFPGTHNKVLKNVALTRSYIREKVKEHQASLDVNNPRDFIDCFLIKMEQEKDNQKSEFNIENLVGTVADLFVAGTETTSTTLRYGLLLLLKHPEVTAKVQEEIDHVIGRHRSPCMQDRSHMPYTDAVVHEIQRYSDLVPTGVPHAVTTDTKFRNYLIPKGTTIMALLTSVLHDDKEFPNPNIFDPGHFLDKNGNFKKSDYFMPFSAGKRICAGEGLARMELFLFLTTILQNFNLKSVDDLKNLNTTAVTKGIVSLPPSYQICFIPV

Mus musculus [9] = organism: Mus musculus; conditions: C57BL6J, 1 mg/kg; remark: listed apart in the source
Mus musculus [10] = organism: Mus musculus; conditions: C57BL6J, 1 mg/kg; remark: listed apart in the source
[11] = Plasma clearance in non-human primate at 1 mg/kg, iv administered via cephalic vein measured up to 24 hrs post dose by HPLC-MS/MS analysis; assay type: ADME, organism-based, Macaca mulatta; conditions: rhesus monkey
Outline: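 Fasted male non-human primates (n = 2), fed ~1 h post-dose; 1 mg/kg IV bolus via saphenous or cephalic vein in 3% DMA/10% Solutol HS15/10% Miglyol/77% of 20% SBECD, 0.5 mL/kg. Femoral blood pre-dose and 0.083–24 h; plasma HPLC-MS/MS; non-compartmental analysis.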

[12] = Unbound fraction in C57BL6J mouse plasma at 1 mg/kg, sc measured up to 24 hrs post dose by HPLC-MS/MS analysis; assay type: ADME, organism-based

O=C(O[C@H](CO)C(F)(F)F)N1C[C@@H]2[C@H](C1)[C@H]2c1ccn(-c2ccc(F)cc2)n1
Activity (Mus musculus [1]): Active
Cmax [2]: > 1000 nM
Activity (Mus musculus [3]): Active
inhibition at 3 µM (CYP1A2): < 10%
Papp [4]: 21 ×10⁻⁶ cm/s
clearance [5]: 61 mL/min/kg
inhibition at 10 µM [6]: 80%
Kp uu at 24 h [7]: 1.4
inhibition (Mus musculus [8]): Active
inhibition at 3 µM (CYP2C8): < 10%
inhibition (Mus musculus [9]): Active
inhibition (Mus musculus [10]): Active
clearance [11]: 16 mL/min/kg
fraction unbound at 24 h [12]: 0.0135
